Among all 130,000 compounds or so, about 1,000 (0.77%) were called active. Another 1% or so got no clear call; they are omitted. This is one part of a sample in which actives are shown more often than they occur.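 How the source made its calls: active means activation at 2 µM above a set limit, confirmed on inspection of the cell images; inconclusive means above the set limit but not confirmed on image inspection; inactive means the rest.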
assay: insulin gene promoter stimulation in islet cells – imaging, TRM-6 cells, eGFP reporter, cell count, primary screen (AID 1296); settings: at 2 µM; activation: stronger effect = higher value; normalized cell count: measured here: cell count (toxicity);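 on activation: share of cells whose green reporter signal exceeds an intensity cutoff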
Outline: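 System: human fetal islet-derived TRM-6 cells with tamoxifen-inducible insulin promoter–eGFP reporter; input: seeding density of 1,000 cells per well; buffer or medium: Low-glucose (5.5 mM) medium with tamoxifen; incubation: compound exposure 48 h, 37 °C; measured by: high-content imaging of fixed cells with Hoechst nuclear stain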

Compound | activation | normalized cell count
O=C(COC(=O)c1ccccc1)Nc1ccc(Cl)cc1C(=O)c1ccccc1 | -3.33% (inactive) | 106%
O=C(CN1CCCC1=O)NCCc1ccccc1 | -2.56% (inactive) | 176%
CC[N+]1(C)CCCC(OC(=O)C(O)(c2ccccc2)c2ccccc2)C1 (stereo not given) | 295% (active) | 82%
O=[N+]([O-])c1ccc(C2C3C(c4ccccc4)=NC4(CCCCC4)N32)cc1 (stereo not given) | -4.54% (inactive) | 112%
CCOCCc1c(O)[nH]c(=S)[nH]c1=O | 0% (inactive) | 137%
CC(=O)c1c(C)n(C(C)C)c2ccc(O)cc12 | 269% (inactive) | 65.5%
Cc1ccc(N2C(=O)NC(=O)C(CCc3ccncc3)(Cc3cccc(Cl)c3Cl)C2=O)cc1 (stereo not given) | 169% (inactive) | 113%
CC1=CC(=Cc2sc3ccccc3[n+]2C)C=C(C)O1 | 456% (active) | 88.8%
CC(=O)c1c(O)n(C2CCCCCC2)c(=O)[nH]c1=O | 146% (active) | 160%
CCOC(=O)c1c(-c2ccccc2)oc2ccc(OC(=O)N(C)C)cc12 | -72.7% (inactive) | 171%
CC(=O)c1ccc(OC(NC(=O)Cc2ccccc2)C(Cl)(Cl)Cl)cc1 (stereo not given) | 6.45% (inactive) | 137%
O=C(COc1ccc2ccccc2c1)N1CCN(Cc2ccncc2)CC1 | 1.82% (inactive) | 106%
C[N+]1(C)CCOC(O)(c2ccc(-c3ccc(C4(O)C[N+](C)(C)CCO4)cc3)cc2)C1 (stereo not given) | -9.52% (inactive) | 86.4%
COC(=O)CN1C(=O)C2(C(C(=O)OC)=C(N)Oc3ccccc32)C2=C1CC(C)(C)CC2=O (stereo not given) | -6.67% (inactive) | 84.7%
Cc1nn(Cc2ccccc2Cl)c(Cl)c1C(=O)OC(C(=O)NC(N)=O)C(C)C (stereo not given) | 6.67% (inactive) | 71.1%

From PubChem BioAssay AID1296 (Columbia University Molecular Screening Center, 2008)
